Data published in ChEMBL document CHEMBL2434854, “Synthesis and anticancer activity of some novel trifluoromethylquinolines carrying a biologically active benzenesulfonamide moiety” (Eur J Med Chem, 2013).

Key:
Type in all cases: functional, cell-based
[1] = system: HeLa; test: Anticancer activity against human HeLa cells after 48 hrs by SRB assay
Method in brief: (§1)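 Cells seeded 10^4 cells/well and allowed to attach for 24 h, then exposed to compounds dissolved in DMSO at 10, 25, 50 and 100 μM, triplicate wells per concentration, for 48 h at 37 °C in 5% CO2. Fixed, stained 30 min with 0.4% (wt/vol) SRB in 1% acetic acid, washed four times with 1% acetic acid, dye recovered in Tris-EDTA, absorbance read. IC50 taken from survival curves; doxorubicin reference.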

[2] = system: HT-1080; test: Anticancer activity against human HT1080 cells after 48 hrs by SRB assay; conditions: HT-1080, 48 h; method in brief: as §1
[3] = Anticancer activity against human […] cells after 48 hrs by SRB assay; method in brief: as §1
[4] = system: HepG2; test: Anticancer activity against human HepG2 cells after 48 hrs by SRB assay; method in brief: as §1
[5] = system: MDA-MB-231; test: Anticancer activity against human MDA-MB-231 cells after 48 hrs by SRB assay; method in brief: as §1
[6] = system: LoVo; test: Anticancer activity against human LoVo cells after 48 hrs by SRB assay; method in brief: as §1
[7] = Homo sapiens, HeLa, 48 h, read-out: IC50
[8] = Homo sapiens, 48 h, read-out: IC50
[9] = Homo sapiens, MDA-MB-231, 48 h, read-out: IC50
[10] = Homo sapiens, LoVo, 48 h, read-out: IC50
[11] = Homo sapiens, HepG2, 48 h, read-out: IC50

SMILES	IC50 [1, 7] [µM]	IC50 [2] [µM]	IC50 [3, 8] [µM]	IC50 ([4]; hepg2)	IC50 [5, 9] [µM]	IC50 [6, 10] [µM]	IC50 [4, 11] [µM]	IC50 ([5]; mda-mb-231)	IC50 ([6]; lovo)	IC50 ([1]; hela)	IC50 [3]
O=C(Nc1ccccc1)Nc1ccc(S(=O)(=O)Nc2ccnc3cc(C(F)(F)F)ccc23)cc1	41	25.4	24.5	Not Active	52.9	30.2	–	–	–	–	–
NS(=O)(=O)c1ccc(N/C(S)=N\c2ccnc3cc(C(F)(F)F)ccc23)cc1	36.6	31	36.6	–	52.9	34.5	52.2	–	–	–	–
CC(=O)NS(=O)(=O)c1ccc(N/C(S)=N\c2ccnc3cc(C(F)(F)F)ccc23)cc1	37.6	28.3	37.6	–	58.6	30	28.4	–	–	–	–
N=C(N)NS(=O)(=O)c1ccc(N/C(S)=N\c2ccnc3cc(C(F)(F)F)ccc23)cc1	23.9	24.3	23.9	–	–	23.9	33.5	Not Active	–	–	–
Cc1cc(NS(=O)(=O)c2ccc(N/C(S)=N\c3ccnc4cc(C(F)(F)F)ccc34)cc2)on1	60.2	27.3	60.2	–	80.3	–	28.5	–	Not Active	–	–
Cc1noc(NS(=O)(=O)c2ccc(N/C(S)=N\c3ccnc4cc(C(F)(F)F)ccc34)cc2)c1C	–	27.7	34	–	27.9	67	36.8	–	–	Not Active	–
O=S(=O)(Nc1nccs1)c1ccc(N/C(S)=N\c2ccnc3cc(C(F)(F)F)ccc23)cc1	95.2	27.3	27.2	–	24.4	67.1	28.2	–	–	–	–
O=S(=O)(Nc1ccccn1)c1ccc(N/C(S)=N\c2ccnc3cc(C(F)(F)F)ccc23)cc1	68.8	28	33.5	–	49.3	87.5	28	–	–	–	–
O=S(=O)(Nc1ncccn1)c1ccc(N/C(S)=N\c2ccnc3cc(C(F)(F)F)ccc23)cc1	–	29.1	37.8	–	45.2	34.7	42.1	–	–	Not Active	–
Cc1ccnc(NS(=O)(=O)c2ccc(N/C(S)=N\c3ccnc4cc(C(F)(F)F)ccc34)cc2)n1	31	28.7	31	Not Active	29.8	31	–	–	–	–	–
Cc1cc(C)nc(NS(=O)(=O)c2ccc(N/C(S)=N\c3ccnc4cc(C(F)(F)F)ccc34)cc2)n1	33	29.5	43.4	–	52.9	40.2	72.2	–	–	–	–
COc1cc(NS(=O)(=O)c2ccc(N/C(S)=N\c3ccnc4cc(C(F)(F)F)ccc34)cc2)nc(OC)n1	53.8	29.5	64.5	–	52.1	76.7	76.7	–	–	–	–
COc1ncnc(NS(=O)(=O)c2ccc(N/C(S)=N\c3ccnc4cc(C(F)(F)F)ccc34)cc2)c1OC	–	22.8	81.8	–	83	28.4	77.2	–	–	Not Active	–
NS(=O)(=O)c1ccc(Nc2ccnc3cc(C(F)(F)F)ccc23)cc1	61.2	56.1	79	–	34.4	26.6	50.8	–	–	–	–
CC(=O)NS(=O)(=O)c1ccc(Nc2ccnc3cc(C(F)(F)F)ccc23)cc1	–	41.6	64.2	–	75.6	51.5	46	–	–	Not Active	–
N=C(N)NS(=O)(=O)c1ccc(Nc2ccnc3cc(C(F)(F)F)ccc23)cc1	41.3	49.8	55.2	Not Active	28.8	24.7	–	–	–	–	–
Cc1cc(NS(=O)(=O)c2ccc(Nc3ccnc4cc(C(F)(F)F)ccc34)cc2)on1	97.6	33.5	74.8	–	74.8	33.6	33.5	–	–	–	–
Cc1noc(NS(=O)(=O)c2ccc(Nc3ccnc4cc(C(F)(F)F)ccc34)cc2)c1C	–	31.9	53.1	–	39.3	36	40.8	–	–	Not Active	–
O=S(=O)(Nc1ccnn1-c1ccccc1)c1ccc(Nc2ccnc3cc(C(F)(F)F)ccc23)cc1	34.1	25.8	52.8	–	52.8	56.8	82.6	–	–	–	–
O=S(=O)(Nc1nccs1)c1ccc(Nc2ccnc3cc(C(F)(F)F)ccc23)cc1	70.8	40.3	66.1	Not Active	90.8	–	–	–	Not Active	–	–
O=S(=O)(Nc1ccccn1)c1ccc(Nc2ccnc3cc(C(F)(F)F)ccc23)cc1	44.8	41.8	30.4	–	18.4	20.2	46.1	–	–	–	–
O=S(=O)(Nc1ncccn1)c1ccc(Nc2ccnc3cc(C(F)(F)F)ccc23)cc1	78.1	27.2	34.2	Not Active	54.7	27.4	–	–	–	–	–
Cc1ccnc(NS(=O)(=O)c2ccc(Nc3ccnc4cc(C(F)(F)F)ccc34)cc2)n1	–	32.5	62.5	Not Active	–	–	–	Not Active	Not Active	Not Active	–
Cc1cc(C)nc(NS(=O)(=O)c2ccc(Nc3ccnc4cc(C(F)(F)F)ccc34)cc2)n1	32	32.8	–	Not Active	36.2	44.3	–	–	–	–	Not Active
COc1cc(NS(=O)(=O)c2ccc(Nc3ccnc4cc(C(F)(F)F)ccc34)cc2)nc(OC)n1	83.2	39.2	37.9	–	–	50.4	83.8	Not Active	–	–	–
COc1ncnc(NS(=O)(=O)c2ccc(Nc3ccnc4cc(C(F)(F)F)ccc34)cc2)c1OC	–	26	36.9	–	49.4	39.9	66.1	–	–	Not Active	–
O=C(Nc1ccccc1)NS(=O)(=O)c1ccc(Nc2ccnc3cc(C(F)(F)F)ccc23)cc1	35.3	17.9	18.4	–	18.4	19.7	27.6	–	–	–	–
Nc1ccc(S(=O)(=O)Nc2ccnc3cc(C(F)(F)F)ccc23)cc1	46	29.6	29.2	–	30.9	53.6	93.1	–	–	–	–
COc1cccc2c1C(=O)c1c(O)c3c(c(O)c1C2=O)C[C@@](O)(C(=O)CO)C[C@@H]3O[C@H]1C[C@H](N)[C@H](O)[C@H](C)O1 [DOXORUBICIN]	30.2	19.2	32.8	–	34	24.3	27.1	–	–	–	–
